Marks after values point to notes of the source that are not given here. Where no end group is shown, it is not given here.
Assays:
[1] = system: EGFR phosphorylation (Tyr-1068 and Tyr-1173) in HSC3 cells expressing wild-type PTPRJ; conditions: 10 μM, 1-h treatment; ref Bloch et al., 2019; cited from earlier work
[2] = system: HSC3 cells ectopically expressing PTPRJ; conditions: 10 μM, 1-h treatment; ref Bloch et al., 2019; cited from earlier work
[3] = Tryptophan fluorescence emission maximum; format: physicochemical; conditions: POPC LUVs, pH 8.0 and pH 4.0, Trp fluorescence
[4] = pH at which 50% of peptides are in the α-helical membrane inserted state; ref Vasquez-Montes et al. (2018); cited from earlier work
[5] = Solubility in aqueous buffer; format: physicochemical; conditions: peptides solubilized to 20 μM in 5 mM sodium phosphate pH 8.0
HSC3 cells = assay: Lactate dehydrogenase release assay; format: cell-based, human; conditions: 10 μM, 1 h, pH 7.4, 5.5 or 5.0, mean ± S.D., n = 3
[6] = system: HSC3 cells expressing PTPRJ ectopically; assay: Cell viability assay; format: cell-based, human; conditions: 72 h recovery, MTT, n = 9
How it was run: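 HSC3 cells engineered to express wild-type PTPRJ, grown in high-glucose DMEM with 10% FBS at 37°C and 5% CO₂, seeded at 5000 cells/well overnight. Peptide in serum-free medium for 5 min at 37°C. Medium then acidified to target pH with citric acid-buffered medium (pH 2.0) for 10 min. Cells washed, then 72 h recovery in complete DMEM. MTT read-out, normalized to medium-only pH 7.4 cells. […]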

[7] = system: EGFR phosphorylation (Tyr-1068 and Tyr-1173) in HSC3 cells expressing wild-type PTPRJ; assay: EGFR Tyr phosphorylation level by immunoblotting; format: cell-based, human; conditions: 10 μM, 10 min, indicated pHs (7.4, 5.5, 5.0), then EGF
How it was run: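 HSC3 cells engineered to express wild-type PTPRJ, seeded and grown overnight, then serum-starved 2 h. Peptide in serum-free medium for 5 min at 37°C; medium acidified with citrate-buffered medium (pH 2.0) to reach final 10 μM; 10 min at 37°C; then EGF 10 ng/mL for 10 min. Lysates immunoblotted for pY1068, pY1173 and total EGFR; chemiluminescence; densitometric phospho/total ratio, mean values.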

[8] = system: HSC3 cells ectopically expressing PTPRJ; assay: Wound healing scratch assay; format: cell-based, human; conditions: 10 μM, 10 min, n = 8-11
How it was run: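 PTPRJ-expressing HSC3 monolayers, confluent at 24 h, serum-starved 2 h. Peptide added in serum-free medium at pH 7.4 (5 min, 37°C), then pH lowered with citrate-buffered medium (pH 2.0) to reach final concentration; 10 min exposure. Monolayer scratched, then complete medium with EGF 50 ng/mL, 37°C, 10 h. Closure taken as percent area change from start to end, normalized to cells treated at pH 7.4.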

KKTTLLLL S SIG A IMW V SLVCLIAVKGSNKK [RJbinder]
decrease in phosphorylation at Tyr-1068 and Tyr-117 [1]: 20%–30% | decrease in cell migration [2]: 20%

DDDDDDTTLLLLS DIGA IMWVSLVDLIADADEG [hybrid1]
partitioning into the lipid bilayer [3]: does not partition into the lipid bilayer

AAEQNPIYWARYDWLFTTPLLLLDLALLVDADEGG [pHLIP(WT‐Ala)]
pK50 [4]: 6.1 ^b

DDTTLLLLSEIGAGMWVSLVELIADADEG [hybrid7]
solubility in aqueous buffer [5]: readily soluble in aqueous buffer | release of LDH (membrane integrity) (HSC3 cells): Neither hybrid7 nor low pH treatment causes a significant release of LDH | cell viability ([6]; pH 5.5, 10 μM, 10 min treatment): 20%

DDTTLLLLSEIGLGMWVSLVELIADADEG [hybrid7‐control]
change in EGFR phosphorylation level [7]: no changes in phosphorylation level | decrease / inhibition in cell migration (wound closure) ([8]; pH 5.0, EGF 50 ng/mL 10 h): 30% | effect on cell migration (wound closure) ([8]; pH 5.5, EGF 50 ng/mL 10 h): does not result in any effect | effect on cell viability ([6]; pH 7.4 or 5.5, 10 min treatment): had no effect at either high or acidic pH

AAEQNPIYWARYDWLFTTGLLLLDLALLVDADEGG [pHLIP(P20G)]
pK50 [4]: 7.2 ^b

— article PMC10461461 (Protein Science : A Publication of the Protein Society, 2023)
